Data on nine compounds can be found in ChEMBL document CHEMBL1140578, “Solid-phase synthesis and biological evaluation of a uridinyl branched peptide urea library” (2007).

Assay [1] has as its system Bacillus anthracis. Kind of assay: Antimicrobial activity against Bacillus anthracis Sterne. It counts as functional, organism-based.
Assay [2] concerns Enterococcus faecalis. The experiment in a line: Antimicrobial activity against Enterococcus faecalis. It counts as functional, organism-based.
The test system of assay [3] is Staphylococcus aureus. Kind of assay: Antimicrobial activity against methicillin-susceptible Staphylococcus aureus. It counts as functional, organism-based.
For assay [4], the system named is Bacillus subtilis. Kind of assay: Antimicrobial activity against Bacillus subtilis. The assay is classed as functional, organism-based.
Assay [5] concerns Escherichia coli. The experiment in a line: Antimicrobial activity against Escherichia coli K12. The assay is classed as functional, organism-based.
Assay [6] concerns Mycobacterium tuberculosis. The experiment in a line: Antituberculosis activity against Mycobacterium tuberculosis H37Rv by micro-broth dilution method. The assay is classed as functional. An outline of the steps:
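M. tuberculosis H37Rv grown in Middlebrook 7H9 ADC medium and tested by microbroth dilution per CLSI guidelines, with 2×10^4 bacteria per well. Compounds were dissolved and diluted in DMSO (4 μl into 196 μl). The primary screen used 20, 10 and 5 μg/ml based on recovered yield. Resynthesized compounds were run as 1:1 serial dilutions from 200 to 1.56 μg/ml to give MIC90. Controls were no drug and isoniazid.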
For orientation: Broth dilution looks for growth in wells or tubes with falling amounts of substance.

Each structure is given as a SMILES string. Converted amounts (≈) assume the structure as drawn. The source made the active and inactive calls. No cut-off for these calls is given here.

Broadly, the MIC90 is the lowest concentration that inhibits either 90% of growth or 90% of the strains tested, depending on the study. Low readings indicate higher susceptibility, high ones lower susceptibility. For the compound `CCCCCCNC(=O)N[C@@H](Cc1c[nH]c2ccccc12)C(=O)N[C@@H](CNC(=O)[C@@H](N)Cc1c[nH]c2ccccc12)C(=O)NC[C@H]1O[C@@H](n2ccc(=O)[nH]c2=O)[C@H](O)[C@@H]1O`, the result in assay [1], in assay [2], in assay [3], in assay [4] and in assay [5] was inactive. The MIC90 in assay [6] worked out at 25 µg/mL (≈ 30.2 µM).

For `CC(=O)c1cccc(NC(=O)N[C@@H](Cc2c[nH]c3ccccc23)C(=O)N[C@@H](CNC(=O)[C@@H](N)Cc2c[nH]c3ccccc23)C(=O)NC[C@H]2O[C@@H](n3ccc(=O)[nH]c3=O)[C@H](O)[C@@H]2O)c1`, the result in assay [1], in assay [2], in assay [3], in assay [4] and in assay [5] was inactive. In addition, the MIC90 in assay [6] was 50 µg/mL (≈ 57.9 µM).

Regarding `COc1ccc(NC(=O)N[C@@H](Cc2c[nH]c3ccccc23)C(=O)N[C@@H](CNC(=O)[C@@H](N)Cc2c[nH]c3ccccc23)C(=O)NC[C@H]2O[C@@H](n3ccc(=O)[nH]c3=O)[C@H](O)[C@@H]2O)cc1`, the result in assay [1], in assay [2], in assay [3], in assay [4] and in assay [5] was inactive. Also, in assay [6], the MIC90 came to 12.5 µg/mL (≈ 14.7 µM).

As to `CC(=O)c1cccc(NC(=O)N[C@@H](Cc2c[nH]c3ccccc23)C(=O)N[C@@H](CNC(=O)[C@@H](N)CC(N)=O)C(=O)NC[C@H]2O[C@@H](n3ccc(=O)[nH]c3=O)[C@H](O)[C@@H]2O)c1`, the result in assay [1], in assay [2], in assay [3], in assay [4] and in assay [5] was inactive. This compound came in with an MIC90 in assay [6] above 200 µg/mL.

Regarding `COc1ccc(NC(=O)N[C@@H](Cc2ccc(O)cc2)C(=O)N[C@@H](CNC(=O)[C@@H](N)Cc2ccc([N+](=O)[O-])cc2)C(=O)NC[C@H]2O[C@@H](n3ccc(=O)[nH]c3=O)[C@H](O)[C@@H]2O)cc1`, the outcome in assay [1], in assay [2], in assay [3], in assay [4] and in assay [5] was inactive. Besides, the MIC90 in assay [6] stood at 12.5 µg/mL (≈ 15 µM).

Turning to `CCCNC(=O)N[C@@H](Cc1c[nH]c2ccccc12)C(=O)N[C@@H](CNC(=O)[C@@H](N)Cc1c[nH]c2ccccc12)C(=O)NC[C@H]1O[C@@H](n2ccc(=O)[nH]c2=O)[C@H](O)[C@@H]1O`, the result in assay [1], in assay [2], in assay [3], in assay [4] and in assay [5] was inactive. The compound further came in with an MIC90 in assay [6] of 100 µg/mL (≈ 127 µM).

As for `N[C@@H](Cc1c[nH]c2ccccc12)C(=O)NC[C@H](NC(=O)[C@H](Cc1c[nH]c2ccccc12)NC(=O)NCCc1ccccc1)C(=O)NC[C@H]1O[C@@H](n2ccc(=O)[nH]c2=O)[C@H](O)[C@@H]1O`, the outcome in assay [1], in assay [2], in assay [3], in assay [4] and in assay [5] was inactive. The MIC90 in assay [6] amounted to 50 µg/mL (≈ 58.9 µM).

Regarding `CSCC[C@H](NC(=O)NCCc1ccccc1)C(=O)N[C@@H](CNC(=O)[C@@H](N)Cc1ccc([N+](=O)[O-])cc1)C(=O)NC[C@H]1O[C@@H](n2ccc(=O)[nH]c2=O)[C@H](O)[C@@H]1O`, the result in assay [1], in assay [2], in assay [3], in assay [4] and in assay [5] was inactive. The compound also registered an MIC90 in assay [6] of 100 µg/mL (≈ 125 µM).

Regarding `CCCCCCNC(=O)N[C@@H](Cc1ccc(O)cc1)C(=O)N[C@@H](CNC(=O)[C@@H](N)Cc1c[nH]c2ccccc12)C(=O)NC[C@H]1O[C@@H](n2ccc(=O)[nH]c2=O)[C@H](O)[C@@H]1O`, the outcome in assay [1], in assay [2], in assay [3], in assay [4] and in assay [5] was inactive. The MIC90 in assay [6] came to 12.5 µg/mL (≈ 15.5 µM).
